# Bioassay records as filed in PubChem BioAssay.
# Only some compounds are listed: those with a hit (about 4.8% of all), similar ones and a draw of the others.
# pPAFAH FP inh: pPAFAH enzyme inhibitors, primary screen, biochemical, fluorescence polarization, human. 330,000 tested, 1.5% active. recombinant pPAFAH, FP-rhodamine probe fluorescence polarization. inhibition, % at 3.39 µM;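 active means inhibition above the mean inhibition across the screen plus 3 SD, cut at about 25% in these data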;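 further: inhibitors block binding of the rhodamine activity-based probe so polarization drops; 0% = enzyme with DMSO and 100% = wells lacking pPAFAH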
# PAFAH2 FP inh: PAFAH2 enzyme inhibitors, primary screen, biochemical, fluorescence polarization, human; Platelet-activating factor acetylhydrolase 2, cytoplasmic (Homo sapiens), Q99487; recombinant PAFAH2, FP-rhodamine activity probe; inhibition, % at 3.39 µM; 340,000 tested, 0.99% active;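 active means inhibition above the mean over all tested compounds plus 3 SD, cut at about 30% in these data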;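 further: inhibitors block probe labeling of enzyme so polarization drops; 0% = enzyme with DMSO and 100% = wells lacking PAFAH2 protein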
# PAFAH1B2 inh: PAFAH1B2 enzyme inhibitors, primary screen, biochemical, fluorescence polarization, human; 340,000 tested, 1.2% active; Platelet-activating factor acetylhydrolase IB subunit alpha2 (Homo sapiens), P68402; inhibition, % at 3.39 µM; recombinant PAFAH1B2, FP-rhodamine activity probe;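 active means inhibition above the mean of all tested compounds plus 3 SD, cut at about 24% in these data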;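 further: 0% = enzyme with DMSO and 100% = wells lacking PAFAH1B2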
# GRIN3A LBD mod: binders of NR3A ligand-binding domain, primary screen, biophysical, differential scanning fluorimetry, uHTS | Glutamate receptor ionotropic, NMDA 3A (GRIN3A) ligand-binding domain | NR3A LBD differential scanning fluorimetry, Tm shift; 0% = protein alone, 100% = glycine-bound protein | Tm shift relative to glycine control, % at 25 µM | 340,000 tested, 2.5% active;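 active means melting temperature shift of at least 10% of the positive control shift, at one fixed dose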
# UCH37 DUB inh: inhibitors of human UCH37 deubiquitinase, primary screen, biochemical, Ub-AMC cleavage, fluorescence. Ubiquitin carboxyl-terminal hydrolase isozyme L5 (Homo sapiens), Q9Y5K5. purified proteasome/UCH37. inhibition, % (no concentration beside the values). 330,000 tested, 0.33% active. AID 588478, 2011;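 active means mean inhibition over replicate wells above about 20%, limit read from the data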;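 further: 0% = compound-free wells with enzyme and 100% = wells lacking proteasome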
# Target sequence (Q9Y5K5 whole entry, looked up): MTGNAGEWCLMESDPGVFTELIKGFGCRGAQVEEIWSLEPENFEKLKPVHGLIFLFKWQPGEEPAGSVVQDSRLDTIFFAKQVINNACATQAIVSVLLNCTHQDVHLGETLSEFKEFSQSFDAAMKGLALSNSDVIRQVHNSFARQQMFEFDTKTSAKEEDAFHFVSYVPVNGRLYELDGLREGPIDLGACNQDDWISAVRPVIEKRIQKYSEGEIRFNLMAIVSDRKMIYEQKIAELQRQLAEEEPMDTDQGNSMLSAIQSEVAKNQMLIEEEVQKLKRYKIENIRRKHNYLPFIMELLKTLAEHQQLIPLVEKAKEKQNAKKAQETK
#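 Test system – human UCH37 enzyme supplied as purified proteasome complex · Incubation – 30 min preincubation with enzyme, 25 min cleavage at room temperature · Detection – AMC fluorescence from Ub-AMC cleavage, excitation 355 nm, emission 460 nm · Benchmarks – no-proteasome wells (full inhibition) and compound-free wells (no inhibition)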
# PAFAH1B3 FP inh: PAFAH1B3 enzyme inhibitors, primary screen, biochemical, fluorescence polarization, human | inhibition, % at 3.39 µM | 340,000 tested, 0.28% active | recombinant PAFAH1B3, FP-rhodamine probe | Platelet-activating factor acetylhydrolase IB subunit alpha1 (Homo sapiens), Q15102 | AID 492972, 2010;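 active means inhibition above the screen-wide average of all tested compounds plus 3 SD, cut at about 25% in these data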;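 further: 0% = enzyme with DMSO only and 100% = wells lacking PAFAH1B3 protein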
# Target sequence (Q15102 whole entry, looked up): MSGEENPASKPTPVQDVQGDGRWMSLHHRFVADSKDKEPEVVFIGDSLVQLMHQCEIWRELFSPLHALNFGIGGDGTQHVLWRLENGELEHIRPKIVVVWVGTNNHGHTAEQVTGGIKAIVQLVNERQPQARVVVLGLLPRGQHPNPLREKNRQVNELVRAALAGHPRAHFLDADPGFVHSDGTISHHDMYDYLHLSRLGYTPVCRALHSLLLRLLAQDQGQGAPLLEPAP
# * hit, by the source's call; nt = no result shown.
SMILES,pPAFAH FP inh,PAFAH2 FP inh,PAFAH1B2 inh,GRIN3A LBD mod,UCH37 DUB inh,PAFAH1B3 FP inh
O=C(NC(=S)Nc1ccc(NC(=O)c2ccccc2)cc1)c1ccc(F)cc1,-1,-10,-4,20*,2,-14
Cc1cnc(C(=O)OCC(=O)Nc2ccc(C)c(S(=O)(=O)N3CCOCC3)c2)cn1,-4,-1,3,3,3,14
Cc1nn(-c2ccccc2)c(C)c1C=NO,nt,nt,nt,nt,0,nt
COc1ccc(Cl)cc1C(=O)NC(=S)Nc1cc(-c2nc3ccccc3[nH]2)ccc1C,-28,-57,-35,18*,0,-50
COC(=O)C1CCN(C(c2ccc(OC)c(OC)c2)c2sc3nc(C)nn3c2O)CC1 (centres undefined),5,-13,-1,13*,6,-4
O=C(COC(=O)CCC1CCCC1)Nc1ccc(F)cc1,32*,27,12,1,3,-2
O=c1c2ccccc2nc(/C=C/c2ccc(O)cc2)n1CCc1ccccc1,-3,-8,-6,20*,0,4
O=C(Nc1sc2c(c1C(=O)O)CCCC2)c1ccc(F)cc1,nt,12,8,-3,7,1
CCOC(=O)C1=C(N)n2c(sc(=Cc3cccnc3)c2=O)=C(C#N)C1c1cccnc1 (centres undefined),nt,nt,nt,nt,6,nt
Cc1nc(NC(=O)c2cc3ccccc3o2)sc1C,-1,8,2,-3,-12,7
Cc1ccc(N2CCN(N=C/C=C/c3ccccc3)CC2)cc1,nt,nt,nt,nt,3,nt
O=C(N/N=C\c1ccc(-c2ccc([N+](=O)[O-])cc2)o1)c1ccc2c(c1)OCO2,3,0,4,31*,nt,10
O=C(/C=C/c1ccccc1)NCCSCc1ccc(Cl)cc1,5,11,4,12*,1,3
Cc1cc(NS(=O)(=O)c2ccc(Nc3nc(-c4ccc(O)cc4)cs3)cc2)no1,22,26,8,4,4,7
O=[N+]([O-])c1ccc(C=NNC(=S)Nc2ccccc2C(F)(F)F)o1,nt,nt,nt,nt,3,nt
COc1ccc(NC(=O)c2cc3ccccc3oc2=NNS(=O)(=O)c2ccc(C)cc2)cc1,nt,nt,nt,nt,5,nt
O=C(CNS(=O)(=O)c1ccc(Br)s1)N1CCC(N2CCCCC2)CC1,5,5,2,13*,0,3
COc1cc(/C=C2\SC(=O)N(c3cccc(Cl)c3)C2=O)cc([N+](=O)[O-])c1O,nt,52*,3,1,7,15
Cc1ccc(NC(=O)CCCCCN2C(=O)[C@@H]3Cc4ccccc4CN3C2=O)cc1,3,9,28*,1,0,7
O=C(CN1CCN(Cc2ccccc2)CC1)NN=Cc1cccnc1,nt,nt,nt,nt,2,nt
Cc1ccc(C)c(NC(=O)COC(=O)c2ccc3c(c2)OCO3)c1,5,20,2,1,5,16
CCOc1ccccc1C(=O)NN1CCOCC1,0,-1,2,1,2,-2
O=C(Nc1cc(Cl)ccc1C(=O)O)c1ccc(CN2C(=O)c3ccccc3C2=O)cc1,-16,-6,3,13*,nt,-1
O=C(N/N=C/c1cccnc1)c1ccc(Cl)c(Cl)c1,-4,-6,-2,14*,nt,9
CC(=NNC(=O)c1cccc(S(=O)(=O)Nc2ccc(C)cc2C)c1)c1ccncc1,nt,nt,nt,nt,4,nt
SMILES,pPAFAH FP inh,PAFAH2 FP inh,PAFAH1B2 inh,GRIN3A LBD mod,UCH37 DUB inh,PAFAH1B3 FP inh
NS(=O)(=O)c1ccc(NC(=O)/C=C/c2cccc(Cl)c2)cc1,-2,-7,-6,28*,2,-5
Cc1cc(SCC(=O)N/N=C/c2ccc(O)c(O)c2)c(C)cc1Br,26*,-8,3,-6,nt,23
CC(=NNC(=O)C(N)=O)c1ccc(OC(F)F)cc1,nt,nt,nt,nt,6,nt
COc1cc(NC(=O)COc2cc3oc(=O)cc(C)c3cc2Cl)cc(OC)c1OC,3,0,0,1,6,4
CC(=NNC(=O)CNC(=O)COc1cccc(C)c1)c1ccco1,nt,nt,nt,nt,5,nt
CCCCOc1cccc(C(=O)Nc2ccc(NC(=O)c3cccs3)cc2)c1,6,0,1,22*,-27,-5
Clc1ccc(Nc2ncnc3c2cnn3-c2ccccc2)cc1,-2,-8,0,2,-14,1
COc1ccc(N=C2NC(=O)/C(=C\C=C\c3ccccc3)S2)cc1,4,-5,-6,6,nt,-8
CCC(=O)NN=Cc1ccc(-c2ccc([N+](=O)[O-])cc2)o1,nt,nt,nt,nt,5,nt
CCn1cc(C(=O)N2CCc3ccccc32)c(=O)c2cc(S(=O)(=O)N3CCCC3)ccc21,2,3,6,-11,5,9
CCOC(=O)C1=C(COC(=O)c2ccc(Cl)cc2[N+](=O)[O-])NC(=O)NC1C (centres undefined),1,0,-5,0,0,9
COc1ccc(NS(=O)(=O)c2cc(NC(=O)[C@@H](NC(=O)c3ccccc3)C(C)C)ccc2C)cc1,9,-10,-3,13*,1,-8
O=C(N/N=C/c1c[nH]c2ccccc12)c1cccc(O)c1,9,5,4,26*,nt,5
COc1cccc(C=NNC(=O)c2ccc(N3CCCC3=O)cc2)c1,nt,nt,nt,nt,1,nt
CCCCCOc1ccc(C=c2sc3nc(=O)c(-c4ccccc4)nn3c2=O)cc1OC,nt,nt,nt,nt,4,nt
CC(=NNC(N)=S)c1cc2ccc(O)cc2oc1=O,nt,nt,nt,nt,-79,nt
O=C(CN1C(=O)S/C(=C\c2ccc(O)c([N+](=O)[O-])c2)C1=O)Nc1ccc(N2CCOCC2)cc1,nt,3,12,0,11,11
O=C(CC1SC(=NCCc2ccccc2)N(/N=C/c2cccs2)C1=O)Nc1ccc(Cl)cc1 (centres undefined),-21,-19,-5,21*,nt,-9
O=C(O)c1cc(N/N=C/c2c[nH]c3ccccc23)ccc1Cl,12,24,1,22*,nt,-5
CCN(CC)C(=O)c1c[nH]c2ccc(S(=O)(=O)Nc3cc(C)cc(C)c3)cc2c1=O,29*,0,7,1,-7,5
CCCc1cc(=O)[nH]c(SCc2ccc(F)cc2)n1,31*,2,11,1,2,6
O=C1OCCN1C(=O)[C@H]1[C@H](c2ccc([N+](=O)[O-])cc2)C(c2ccc(F)cc2)=NN1c1ccc(Br)cc1,-1,4,-3,13*,4,3
O=C(Nc1cccc(Cl)c1)OCc1cn(-c2ccccc2)nn1,-3,0,-2,11*,0,6
C/C(=N\Nc1cc(-c2ccccc2)nc(-c2ccc(Br)cc2)n1)c1cccc(N)c1,10,-9,-2,29*,nt,2
Cc1ccc(NC(=O)CNc2ccc(Cl)c(Cl)c2)cc1S(=O)(=O)N(C)C,9,-16,4,19*,0,-5
O=C(CN1C(=O)NC(Cc2ccccc2)C1=O)Nc1ccc(OC(F)(F)F)cc1 (centres undefined),0,3,3,15*,nt,-1
O=C(O)c1ccc(-c2sc(Nc3ccccc3)n[n+]2-c2ccc(F)cc2)cc1,3,1,1,2,1,-5
